Reference: paper PMC6024207 (Chemical Science, 2016)

Key:
CcO [1] = test: CcO activity in treated HeLa cells; assay type: cell-based, human; conditions: HeLa cells treated 24 h with 50 μM, then lysed
In short: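 HeLa cells were treated 24 h with 50 μM test compound and lysed. Ferrocytochrome c (cytochrome c reduced with dithiothreitol) was added, and the absorbance change at 550 nm was followed, using a reduced–oxidized extinction difference of 21.84. One unit oxidizes […] at pH 7.4, 25 °C. Control was a blank containing 1% DMSO. Results are mean ± SD of at least three experiments in duplicate.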

CcO [2] = test: CcO activity in lysates of untreated HeLa cells; assay type: biochemical, human; conditions: incubation for 30 min with 50 μM
In short: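 Untreated HeLa cells were lysed, and lysates were incubated 30 min with 50 μM test compound. CcO activity was then read with a human CcO ELISA kit. Control was a blank containing 1% DMSO. Results are mean ± SD of at least three experiments, each condition in duplicate.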

bovine SOD1 = test: Inhibition of bovine SOD1 activity in pH 7.4 buffer; assay type: biochemical; conditions: 1 μM SOD1, 5 μM compound, 60 min, 37 °C, 1% DMSO
In short: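 Bovine SOD1 (1 μM) was preincubated 60 min at 37 °C with 5 μM test compound in pH 7.4 buffer containing 1% DMSO. Activity was then measured with a SOD1-specific superoxide dismutase assay kit. Control was the same buffer with 1% DMSO. n ≥ 3, each condition in duplicate; results are mean ± SD.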

tyrosinase from potato = test: Tyrosinase activity; assay type: biochemical; conditions: 50 μM, incubation for 0–20 min
In short: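 Tyrosinase was isolated and purified from potato. The enzyme extract was preincubated at 30 °C in 0.05 M phosphate buffer pH 6.8 containing 50 μM test compound. L-DOPA was added from a 5 mM solution. DOPAchrome formation was followed at 475 nm over time (ε = 3600), and the initial rate gave activity. Control was a blank with 1% DMSO.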

Compound | CcO activity relative to control (CcO [1]) | CcO activity in lysates of untreated cells (CcO [2]) | SOD1 activity, % of the control (bovine SOD1) [%] | reduction in tyrosinase activity relative to the control (tyrosinase from potato)
[N-]=[N+]=[N-].[Na+] [NaN3] | complete inactivation of CcO | complete inactivation of CcO |  | 
CCN(CC)C(=S)S [DDC, diethyldithiocarbamate] |  |  | > 60 | 
[SH-].[SH-].[S]=[Mo]=[S] [TM, tetrathiomolybdate] | reduced to half of that of the control | partial |  | complete inactivation of the enzyme
